Laboratory results from PubChem BioAssay AID504382 (The Scripps Research Institute Molecular Screening Center, 2011).
About 460 (18%) of roughly 2,500 compounds were called active.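 Rule for the calls: active = mean activation above a cutoff of low control average plus 3 SD from the earlier screen (cut at about 12% in these data); inactive = the rest.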 Only a sample is shown.

Test: compound fluorescence interference without thin filaments, confirmation, artefact control for cardiac RTF calcium sensitizer project, biochemical (AID 504382)
Conditions: IANBD fluorescence interference counterscreen, buffer, EC20 Ca2+; at 7.2 µM; active compounds read high; scaled: EC20 calcium 0, EC100 calcium 100
Method in brief: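 Technique: fluorescence, 480/540 nm / Medium: MOPS-based buffer with KCl, MgCl2, EGTA, NTA, DTT, pH 7.2 / Probe or stimulus: calcium at EC20 level, 0.472 mM final / Repeats: triplicate wells per compound / Times: 15 min compound exposure at 25 °C / Measure: compound fluorescence interference relative to control well signal range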
With Cc1ccccc1Nc1nnc(SCC(=O)c2cc3ccccc3o2)s1 the fluorescence artifact activation was -0.07% (inactive).
In the case of COc1ccccc1N1CCN(C(=O)CCC(=O)O)CC1, the fluorescence artifact activation is reported as 0.1% (inactive).
With O=C(NCc1cccc(F)c1)c1cccc2c1C(=O)c1ccc(N3CCCC3)cc1S2(=O)=O the fluorescence artifact activation was -0.02% (inactive).
For CCN1C(=O)[C@@H]2Cc3c([nH]c4ccccc34)C(c3ccc(OC)cc3)N2C1=S (stereo not given in full), the fluorescence artifact activation was -0.08% (inactive).
In the case of O=[N+]([O-])c1cc(-c2nc(-c3ccncc3)no2)ccc1Cl, the fluorescence artifact activation is reported as -0.06% (inactive).
For CN(C)c1ccc(N=Cc2nc(-c3ccccc3)oc2O)cc1, the fluorescence artifact activation was 7.65% (inactive).
With COc1ccccc1NC(=O)/C=C/C(=O)O the fluorescence artifact activation was 0.29% (inactive).
In the case of Cc1cc(N2CCN(c3nc(-c4ccc([N+](=O)[O-])cc4)cs3)CC2)c2ccccc2n1, the fluorescence artifact activation is reported as 3.28% (inactive).
With Clc1ccc(-n2cc(-c3ccc(Br)cc3)[n+]3c2CCCCC3)cc1 the fluorescence artifact activation was -0.05% (inactive).
With Fc1ccc(OCc2nnc(SCCN3CCOCC3)o2)cc1 the fluorescence artifact activation was -0.06% (inactive).
With COc1cc(/C=C/c2sc3ccccc3[n+]2CCCS(=O)(=O)[O-])ccc1O the fluorescence artifact activation was 1.3% (inactive).
In the case of Cc1cc(C)c(OCCOCCN2CCNCC2)c(C)c1, the fluorescence artifact activation is reported as 0.06% (inactive).
With Cc1ccc(N=Cc2sc(O)c3ccccc23)cc1 the fluorescence artifact activation was 0% (inactive).
For Cc1c(Cl)c([N+](=O)[O-])nn1CC(=O)N1CCN(C23CC4CC(CC(C4)C2)C3)CC1, the fluorescence artifact activation was 0.69% (inactive).
In the case of O=C(CN1CCN(c2ccccc2)CC1)Nc1cccc(C(F)(F)F)c1, the fluorescence artifact activation is reported as 0.02% (inactive).
In the case of O=C(CNCc1cccs1)Nc1ccc(S(=O)(=O)N2CCCCC2)cc1, the fluorescence artifact activation is reported as 15.8% (active).
With Brc1ccc2[nH]c3nc(SCCN4CCOCC4)nnc3c2c1 the fluorescence artifact activation was 0.16% (inactive).
For O=C(c1ccccc1)c1ccc(O)cc1O, the fluorescence artifact activation was 24.9% (active).
In the case of CN(C)C(CNC(=O)c1cccc(S(=O)(=O)N(C)C)c1)c1ccccc1 (stereo not given), the fluorescence artifact activation is reported as 4.02% (inactive).
With CCCOc1ccc(-c2nn(-c3ccccc3)cc2/C=C2\SC(N)=NC2=O)cc1 the fluorescence artifact activation was 0.02% (inactive).
In the case of COc1ccc(/C=C2\SC(=S)N(CCCC(=O)Nc3ccccn3)C2=O)cc1OC, the fluorescence artifact activation is reported as 0.11% (inactive).
For CCOC(=O)Cn1nc2sc3ccccc3n2c(=O)c1=O, the fluorescence artifact activation was -0.05% (inactive).
For O=C(COC(=O)C1CCCCC1)Nc1ccc([N+](=O)[O-])cc1, the fluorescence artifact activation was 28.8% (active).
In the case of Nc1nc2ccccc2n1CCOc1ccc(Br)cc1, the fluorescence artifact activation is reported as 0.41% (inactive).
With CCC(C)(C)n1nnnc1C(c1ccc(C)cc1)N1CCN(C(=O)c2ccco2)CC1 (stereo not given) the fluorescence artifact activation was 0.17% (inactive).
For Nc1nnnn1/N=C/c1cc(Cl)cc(Cl)c1O, the fluorescence artifact activation was 0.11% (inactive).
With Cc1ccc(NC(=O)C(C)Sc2nnc(C)n2C2CC2)cc1S(=O)(=O)N1CCOCC1 (stereo not given) the fluorescence artifact activation was 0.96% (inactive).
In the case of CCN(CC)c1ccc(/C=C(\C#N)C(N)=S)cc1, the fluorescence artifact activation is reported as 16.2% (active).
With Cn1cc(/C=C2\SC(=S)N(NC(=O)c3ccccc3Cl)C2=O)c2ccccc21 the fluorescence artifact activation was 6.42% (inactive).
For COc1ccc(C(=O)Cn2cnc3ccccc3c2=O)cc1OC, the fluorescence artifact activation was 0.22% (inactive).
In the case of Cc1ccc(S(=O)(=O)N2CCN(c3ncccn3)CC2)cc1C, the fluorescence artifact activation is reported as -0.05% (inactive).
With C[C@H](CO)N1C[C@H](C)[C@@H](CN(C)S(=O)(=O)c2cccs2)Oc2c(NC(=O)Nc3ccc4c(c3)OCO4)cccc2C1=O the fluorescence artifact activation was 2.08% (inactive).
In the case of CCOC(=O)c1cc2n(c1N)-c1ccccc1C2=O, the fluorescence artifact activation is reported as 19.5% (active).
For Cc1cc([N+](=O)[O-])ccc1-c1ccc(/C=N/NC(=O)c2ccc(Br)o2)o1, the fluorescence artifact activation was 0.29% (inactive).
In the case of COc1ccccc1C(=O)NN(C)C1=NS(=O)(=O)c2ccccc21, the fluorescence artifact activation is reported as 0.12% (inactive).
With COc1ccc(/C=C2\Oc3cc(OCC(=O)N4CCC[C@H]4CO)ccc3C2=O)c(OC)c1 the fluorescence artifact activation was 0.23% (inactive).
With COC(=O)C1C2CC3c4[nH]c5cc(OC)ccc5c4CCN3CC2CC(OC(=O)CC(C)=O)C1OC (stereo not given) the fluorescence artifact activation was 0.13% (inactive).
For N#C/C(=C/c1ccc(N2CCCCCC2)o1)c1cccc(F)c1, the fluorescence artifact activation was 33.8% (active).
In the case of COc1cc(/C=C(\C#N)c2nc3ccccc3[nH]2)ccc1O, the fluorescence artifact activation is reported as 0.06% (inactive).
With COc1ccc(OC(C)C(=O)Nc2cccc(OC)c2)cc1 (stereo not given) the fluorescence artifact activation was 0.45% (inactive).
In the case of Cn1cc(Cl)c(-c2nc3ccccc3[nH]2)n1, the fluorescence artifact activation is reported as 2.42% (inactive).
In the case of COC(=O)CCc1c(C)c(C(=O)c2cc(F)c(F)c(F)c2F)c2ccccn12, the fluorescence artifact activation is reported as -0.04% (inactive).
In the case of Cc1noc(C)c1S(=O)(=O)N(C)C[C@H]1Oc2ccc(NC(=O)CCC(F)(F)F)cc2C(=O)N([C@H](C)CO)C[C@@H]1C, the fluorescence artifact activation is reported as 0.08% (inactive).
With Cn1cccc1Cc1nnc(SCC(=O)Nc2ccc(F)cc2F)n1-c1ccc(F)cc1 the fluorescence artifact activation was 1.86% (inactive).
For Cn1nnc(NC(=S)NC(=O)/C=C/c2ccco2)n1, the fluorescence artifact activation was 0.78% (inactive).
For Cc1c2c(n3c(nc4ccccc43)c1C#N)N(CCN1CCOCC1)CC2, the fluorescence artifact activation was 0.13% (inactive).
With N#C/C(=C\c1ccc(N2CCOCC2)o1)C(=O)NCCc1ccccc1 the fluorescence artifact activation was 20.6% (active).
With CC(C)OC(=O)CC(=O)CSc1nc(-c2ccc(F)cc2)cc(-c2ccccc2)c1C#N the fluorescence artifact activation was 17.5% (active).
For CCOc1ccc(NC(=O)COC(=O)CCN2C(=O)C3CC=CCC3C2=O)cc1OCC (stereo not given), the fluorescence artifact activation was 0.5% (inactive).
For O=C(O)C(c1ccccc1)N1C(=O)/C(=C\c2ccc(-c3ccc(Br)cc3)o2)SC1=S (stereo not given), the fluorescence artifact activation was 68.3% (active).
In the case of CC(C)Oc1ccc(/C(O)=C2/C(=O)C(=O)N(CCN3CCNCC3)C2c2cccc([N+](=O)[O-])c2)cc1 (stereo not given), the fluorescence artifact activation is reported as 1.8% (inactive).
In the case of CC1=CC2=NC(=O)/C(=C\c3ccc(-c4cccc(Cl)c4)o3)C(=N)N2O1, the fluorescence artifact activation is reported as 7.64% (inactive).
For Cn1c(NC(=O)C[n+]2cc(-c3ccc(Cl)cc3)n3c2CCC3)cc(=O)n(C)c1=O, the fluorescence artifact activation was 1.86% (inactive).
For COc1cc(/C=C2\SC(=O)NC2=O)ccc1Oc1ccc([N+](=O)[O-])cn1, the fluorescence artifact activation was 25% (active).
In the case of CC(=O)Nc1ccccc1, the fluorescence artifact activation is reported as -0.1% (inactive).
With O=C(CCSc1nnc(-c2ccco2)o1)Nc1ccccc1 the fluorescence artifact activation was 24.7% (active).
For Cc1cccc(N2C(=O)c3cccc4c(N(C)CCO)ccc(c34)C2=O)c1, the fluorescence artifact activation was 0.05% (inactive).
In the case of COc1cc(N2CCCC2)c(OC)cc1/C=C(/C#N)c1cccc(Br)c1, the fluorescence artifact activation is reported as -0.03% (inactive).
For Cc1ccc(NC(=O)O/N=C/c2ccc(F)cc2)cc1, the fluorescence artifact activation was 0.14% (inactive).
With CS(=O)(=O)Nc1ccc(C2=NN(C(=O)CCCC(=O)O)C(c3cccs3)C2)cc1 (stereo not given) the fluorescence artifact activation was 16.5% (active).
With CCOc1cc(/C=C2\NC(=O)NC2=O)cc([N+](=O)[O-])c1O the fluorescence artifact activation was 0.01% (inactive).
For NC(=O)CC[C@@H]1NC(=O)[C@H](Cc2ccc(O)cc2)NC(=O)c2cc([N+](=O)[O-])cc(F)c2OCC[C@@H](C(N)=O)NC1=O, the fluorescence artifact activation was 0.02% (inactive).
With COc1ccc(OCC(=O)OCCNC(=O)c2cccnc2)cc1 the fluorescence artifact activation was 0.14% (inactive).
For CCOC(=O)c1ccccc1-n1nnnc1C, the fluorescence artifact activation was 0.06% (inactive).
In the case of Cc1nc([N+](=O)[O-])c(Sc2nc3ccccc3n2C)n1Cc1ccccc1, the fluorescence artifact activation is reported as 17.2% (active).
In the case of C#CCN1c2ccccc2Sc2cccnc21, the fluorescence artifact activation is reported as 0.15% (inactive).
For O=C1c2ccccc2-c2onc3c(N4CCN(CCO)CC4)cc(N4CCN(C(=O)c5ccco5)CC4)c1c23, the fluorescence artifact activation was 0.06% (inactive).
In the case of Cn1ncc(N=Cc2c(O)ccc3ccccc23)c1C(=O)Nc1cccc(Cl)c1, the fluorescence artifact activation is reported as 0.09% (inactive).
With COc1[nH]c(/N=C/c2ccccc2)c(C#N)c1C#N the fluorescence artifact activation was 0.1% (inactive).
In the case of COC(=O)C1=NN(C(=O)c2ccc(Br)cc2)C(O)(C(C)(C)C)C1 (stereo not given), the fluorescence artifact activation is reported as 1.09% (inactive).
In the case of CN1CC=C2C(C#N)=C(N)C(C#N)(C#N)[C@H](c3cccs3)[C@H]2C1, the fluorescence artifact activation is reported as 0.05% (inactive).
In the case of O=C(Nc1ccccc1)C1=C[C@H](c2ccc3c(c2)OCO3)C[C@H](OCCCCO)O1, the fluorescence artifact activation is reported as 1.74% (inactive).
For O=C(Nc1ccc2c(c1)OCO2)c1ccc2c(c1)OCO2, the fluorescence artifact activation was 8.95% (inactive).
With CN(C)c1ccc(/C=C/C(=O)c2cccc(Br)c2)cc1 the fluorescence artifact activation was 0.06% (inactive).
With CCCC(CCC(=O)Nc1ccc(S(N)(=O)=O)cc1)C(=O)O (stereo not given) the fluorescence artifact activation was 0.96% (inactive).
In the case of CC(=O)N1C(=O)C(=C2C=C(C)OC(C)=C2)c2ccccc21, the fluorescence artifact activation is reported as 21.3% (active).
In the case of CC(C)C(C(=O)O)N1C(=O)/C(=C/c2cccn2C)SC1=S (stereo not given), the fluorescence artifact activation is reported as 12.3% (active).
In the case of COc1ccc(COc2cc(-c3cccc(OC)c3)nc3ccc(NC(=O)c4ccc(C)cc4)cc23)cc1, the fluorescence artifact activation is reported as 0.13% (inactive).
For COc1ccc(CNc2oc(COc3ccccc3)nc2C#N)cc1, the fluorescence artifact activation was 21.9% (active).
For N#CC12COC3(CCCCC3C1(C#N)C#N)OC2=N (stereo not given), the fluorescence artifact activation was 0.14% (inactive).
In the case of CCCCN1C(=O)/C(=C/C=C2\Oc3ccccc3N2CC)SC1=S, the fluorescence artifact activation is reported as 16.6% (active).
With CC1CCN(c2ccc3c(c2)S(=O)(=O)c2cccc(C(=O)NC4CCCCC4)c2C3=O)CC1 the fluorescence artifact activation was 0.04% (inactive).
With O=C(COC(=O)/C=C/c1ccccc1[N+](=O)[O-])NNC(=O)c1ccc(F)cc1 the fluorescence artifact activation was 0.09% (inactive).
In the case of COc1ccc(C(=O)Nc2cc(C(C)=O)c(/C=C/N(C)C)oc2=O)cc1, the fluorescence artifact activation is reported as 9.8% (inactive).
For COc1ccc(O)c(/C=C2/SC(=S)N(Cc3ccccc3)C2=O)c1, the fluorescence artifact activation was 0.17% (inactive).
For CCN(CC)c1ccc2cc(C(C)=O)c(=O)oc2c1, the fluorescence artifact activation was 0.03% (inactive).
In the case of CCN1CCN(c2c(/C=C3\SC(=S)N(Cc4ccco4)C3=O)c(C)c(C#N)c(=O)n2C)CC1, the fluorescence artifact activation is reported as 0.03% (inactive).
In the case of N#C/C(=C/c1ccc(N2CCOCC2)o1)C(=O)NC1CCCCC1, the fluorescence artifact activation is reported as -0.06% (inactive).
With COC(=O)C/C(O)=C(/N=Nc1cccc(C(F)(F)F)c1)C(=O)OC the fluorescence artifact activation was 0.94% (inactive).
With CCOC(=O)C1(CCc2ccccc2)CCN(C(=O)c2occc2C)CC1 the fluorescence artifact activation was 3.37% (inactive).
In the case of CCN1C(=O)/C(=C/N2CCc3ccccc32)SC1=S, the fluorescence artifact activation is reported as 12.6% (active).
For O=C(CSc1nc2ccccc2s1)NNC(=S)Nc1ccccc1, the fluorescence artifact activation was 193% (active).
With CCOc1ccc(Nc2nc(N)c([N+](=O)[O-])c(NCc3ccccc3)n2)cc1 the fluorescence artifact activation was 0.09% (inactive).
For Cc1ccc(NC(=O)COc2ccc(/C=N/NC(=O)CSCc3ccccc3)cc2)cc1, the fluorescence artifact activation was 12.9% (active).
For C=CCNC(=O)c1cccc2c1C(=O)c1ccc(N3CCCC3)cc1S2(=O)=O, the fluorescence artifact activation was 0.04% (inactive).
